Reference: PubChem BioAssay
Active and inactive are the calls of the source.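 How the source made its calls, unless noted: active means visually confirmed hit in the image check and inhibition above 20%; inconclusive means visually confirmed hit but inhibition not above 20%; inactive means no visual hit in the image check.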

Columns and labels:
[1] = inhibitors of TNFa-induced NFkB p65 translocation, primary screen, imaging, HUVEC, MLSMR starter and 10KST1 sets (AID 438;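 active means inhibition above 20% together with a positive visual image hit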;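 further: compound added about 3h40 before a 20 min TNFalpha stimulation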;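 on inhibition: signal is the nuclear over cytoplasmic p65 intensity ratio per well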); settings: HUVEC TNFa-induced p65 nuclear translocation; cell count: measured here: nuclei count (cytotoxicity indicator), at 2.08 µM; inhibition: at 2 µM, stronger effect = higher value, 0% TNFa-plus-vehicle, 100% no-TNFa wells
[2] = inhibitors of mutant huntingtin aggregation, primary screen, imaging, exon1htt(103Q)mCFP cells, high-content imaging (AID 483;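 active means visual image review flags a hit and inhibition of aggregation exceeds 20%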;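 further: compound exposure lasted 3 days before fixation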;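 on nuclei count: percent of the per-plate median nuclei count of sample wells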); settings: exon1htt(103Q)mCFP cell line, aggregate imaging, at 2 µM; inhibition of aggregation: stronger effect = higher value; nuclei count: measured here: cell count, toxicity
[3] = inhibitors of E-selectin induction by TNFa, primary screen, imaging, HUVEC, immunofluorescence, MLSMR starter and 10KST1 sets (AID 487); settings: HUVEC TNFalpha-induced E-selectin immunofluorescence imaging, at 2 µM; inhibition: stronger effect = higher value; nuclei count: measured here: cell number, toxicity;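 on inhibition: signal is fraction of cell area covered by stained E-selectin grains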;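 on nuclei count: 100% = median nuclei count of all wells on the same plate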
[4] = target: Voltage-gated potassium channel subunit beta-2 (Rattus norvegicus) (UniProt P62483); test: KvBeta enzyme negative modulators, primary screen, biochemical, NADPH fluorescence (AID 622;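 active means fluorescence slope higher than the sample average by over 3 SD, cut at about -0.22 in these data, passing the limit was not always enough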;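 further: slope of raw intensity against log time taken from 70 to 1610 s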); settings: recombinant KvBeta, 4-cyanobenzaldehyde reduction, at 10 µM, stronger effect = higher value
Chain of Voltage-gated potassium channel subunit beta-2 (Rattus norvegicus) (P62483 whole entry, looked up): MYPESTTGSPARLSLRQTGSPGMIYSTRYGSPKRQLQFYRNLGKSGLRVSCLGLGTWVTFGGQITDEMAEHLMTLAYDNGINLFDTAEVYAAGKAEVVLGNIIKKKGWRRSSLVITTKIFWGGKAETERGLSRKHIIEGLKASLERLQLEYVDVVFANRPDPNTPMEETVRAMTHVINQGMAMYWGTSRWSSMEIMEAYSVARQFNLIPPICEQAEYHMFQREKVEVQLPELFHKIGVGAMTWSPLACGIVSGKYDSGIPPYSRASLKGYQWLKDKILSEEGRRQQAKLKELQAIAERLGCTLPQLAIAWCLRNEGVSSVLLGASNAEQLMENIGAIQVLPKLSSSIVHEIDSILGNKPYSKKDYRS

[5] = target: Voltage-gated potassium channel subunit beta-2 (Rattus norvegicus) (UniProt P62483); test: KvBeta positive modulators, primary screen, biochemical, NADPH fluorescence (AID 623;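 active means NADPH fluorescence slope more negative than the mean of all samples by about 3 SD, 99.7% confidence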;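 further: fluorescence intensity change per second fitted from 20 to 320 s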); settings: Recombinant KvBeta, NADPH fluorescence decrease slope, 10 min; at 10 µM; stronger effect = lower value
[6] = target: Muscarinic acetylcholine receptor M4 (Homo sapiens) (UniProt P08173); test: compounds altering M4/GIRK thallium flux, either direction, primary screen, M4 allosteric agonist project, cell-based, HEK293 M4/GIRK, BTC-AM (AID 625;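 active means fluorescence slope after compound addition differing from the mean of all tested samples at 99.7% confidence, mostly higher but some lower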;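 further: thallium influx through GIRK channels coupled to M4 in HEK293 cells with BTC-AM dye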); settings: at 10 µM, actives lie on both sides
Chain of Muscarinic acetylcholine receptor M4 (Homo sapiens) (P08173 whole entry, looked up): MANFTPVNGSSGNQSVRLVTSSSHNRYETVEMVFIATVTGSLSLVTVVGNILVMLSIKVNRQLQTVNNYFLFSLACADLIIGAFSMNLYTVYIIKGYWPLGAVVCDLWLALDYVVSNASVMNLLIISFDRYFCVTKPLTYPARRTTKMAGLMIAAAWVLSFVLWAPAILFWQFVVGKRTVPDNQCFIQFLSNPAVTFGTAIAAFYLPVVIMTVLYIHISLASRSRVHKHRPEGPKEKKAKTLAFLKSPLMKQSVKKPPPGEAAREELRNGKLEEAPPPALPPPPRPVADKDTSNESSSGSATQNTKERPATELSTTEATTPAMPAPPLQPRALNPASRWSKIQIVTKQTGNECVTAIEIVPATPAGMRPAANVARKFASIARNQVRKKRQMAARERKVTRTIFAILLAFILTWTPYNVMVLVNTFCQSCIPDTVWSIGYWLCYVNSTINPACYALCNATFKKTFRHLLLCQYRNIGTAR
Method in brief: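 Material: HEK293 cells with M4 receptor and GIRK channels; Times: cells overnight at 37 °C, BTC-AM loading 1 h, reads 2 min total; Technique: kinetic BTC-AM fluorescence sampled at 1 Hz, 10 s pre-addition baseline; Read-out basis: slope over 15–24 s of trace normalized to starting intensity; Controls: carbachol positive, DMSO negative.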

[7] = inhibitors of Sendai virus-induced IRF3 signaling, primary screen, TLR/RLR signaling modifier project, cell-based, Sendai virus stimulus, luciferase, 10K MLSCN set (AID 602276;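 active means inhibition at or above 50% at 10 µM; inactive means inhibition below 50%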;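 further: firefly luciferase from ISG56 promoter only with Renilla not read in this screen; 0% = Sendai virus plus DMSO and 100% = medium plus DMSO without virus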); settings: HEK293 RL24 IRF3 luciferase reporter, at 10 µM, stronger effect = higher value
[8] = inhibitors of poly I:C-induced TLR3 signaling, primary screen, cell-based, poly I:C stimulus, luciferase, 10K MLSCN set (AID 602277;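 active means inhibition of the reporter signal at or above 50%; inactive means inhibition below 50%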); settings: HEK293-TLR3 RL24 IRF3 luciferase reporter, at 10 µM, stronger effect = higher value

SMILES | cell count [1] | inhibition [1] | inhibition of aggregation [2] | nuclei count [2] [%] | inhibition [3] | nuclei count [3] [%] | fluorescence slope [4] | NADPH fluorescence slope [5] | fluorescence slope [6] | inhibition [7] | inhibition [8]
COC(=O)c1[nH]c(C)c(/C(O)=C2\C(=O)C(=O)N(CCCN3CCOCC3)C2c2ccccn2)c1C (stereo not drawn) | 814 | 0.6% (inactive) | 14.2% (inactive) | 110 | -1.3% (inactive) | 113 | -0.473 (inactive) | -2.7e-06 (inactive) | 0.00368 (inactive) | 12.3% (inactive) | 9.49% (inactive)
CCOc1ccccc1N1C(=O)CC(Sc2ncccc2C(=O)O)C1=O (stereo not drawn) | 890 | -0.7% (inactive) | -13.3% (inactive) | 105 | -111% (inactive) | 136 | -0.46 (inactive) | -8.3e-07 (inactive) | 0.00417 (inactive) | 12.2% (inactive) | 13.4% (inactive)
CCc1ncc(C(O)c2cccc(OC)c2OC)n1C (stereo not drawn) | 335 | 2.8% (inactive) | 7.4% (inactive) | 96.1 | 17.7% (inactive) | 126 | -0.451 (inactive) | -2.7e-05 (inactive) | 0.00484 (inactive) | 23.2% (inactive) | 24% (inactive)
O=C1CNCc2[nH]c3ccccc3c2N1c1ccccc1 | 377 | 3.9% (inactive) | 9.4% (inactive) | 104 | -124% (inactive) | 118 | -0.509 (inactive) | -3.5e-05 (inactive) | 0.00541 (inactive) | 17.2% (inactive) | 17.9% (inactive)
CN1C(=O)CSc2ccc(NC(=O)N3CCN(c4ccccn4)CC3)cc21 | 589 | -16.4% (inactive) | -49% (inactive) | 76.7 | -57.6% (inactive) | 112 | -0.455 (inactive) | 8e-05 (inactive) | 0.00601 (inactive) | -6.76% (inactive) | 21.6% (inactive)
COc1ccc(C2=NOC(C(=O)NCCCN3CCOCC3)C2)cc1 (stereo not drawn) | 315 | 3.5% (inactive) | 11.3% (inactive) | 86 | 11.5% (inactive) | 84.7 | -0.554 (inactive) | -0.000122 (inactive) | 0.00417 (inactive) | 11.7% (inactive) | 23.1% (inactive)
Cc1cc(C)n2nc3nc(N4CCCCC4)nc(-c4ccco4)c3c2n1 | 315 | -2.2% (inactive) | -24.4% (inactive) | 105 | -260% (inactive) | 86.7 | -0.433 (inactive) | 1e-05 (inactive) | 0.00465 (inactive) | 12.6% (inactive) | 2.12% (inactive)
COc1ccc(Cn2nnnc2C(c2ccncc2)N2CCOCC2)cc1 (stereo not drawn) | 543 | 0.5% (inactive) | -5.2% (inactive) | 90.8 | -90.6% (inactive) | 119 | -0.608 (inactive) | -1.7e-05 (inactive) | 0.00759 (inactive) | 7.51% (inactive) | 9.52% (inactive)
CN(C)c1cccc(N=C2C=C(N3CCOCC3)CC(C)(C)C2)c1 | 473 | 2.4% (inactive) | 8.4% (inactive) | 86.3 | -54.6% (inactive) | 116 | -0.55 (inactive) | -1.9e-05 (inactive) | 0.00498 (inactive) | -0.858% (inactive) | 16.5% (inactive)
COc1ccc(N(CC(=O)N2CCN(Cc3ccc4c(c3)OCO4)CC2)S(C)(=O)=O)cc1OC | 359 | 5% (inactive) | 2.1% (inactive) | 120 | -52.6% (inactive) | 112 | -0.538 (inactive) | -1.7e-05 (inactive) | 0.00506 (inactive) | 21.2% (inactive) | 20.2% (inactive)
COc1cc(C(=O)N2CCC(c3nc(-c4cccnc4)no3)CC2)cc(OC)c1OC | 651 | -29.6% (inactive) | 2.1% (inactive) | 110 | -33.4% (inactive) | 102 | -0.28 (inactive) | -1.2e-05 (inactive) | 0.00617 (inactive) | 5.18% (inactive) | 24.5% (inactive)
O=C1CC2CS(=O)(=O)CC2N1c1ccc(Oc2ccccc2)cc1 (stereo not drawn) | 330 | 3.1% (inactive) | 5.7% (inactive) | 88.5 | -33.8% (inactive) | 106 | -0.395 (inactive) | -8.8e-05 (inactive) | 0.00573 (inactive) | 17.3% (inactive) | 33% (inactive)
N#C[C@@H]1[C@@H]2C(=O)N(c3ccc4c(c3)OCCO4)C(=O)[C@@H]2C2c3ccccc3C=CN21 (stereo partly drawn) | 351 | 0.5% (inactive) | 6.7% (inactive) | 107 | -62.1% (inactive) | 106 | -0.6 (inactive) | -2.2e-05 (inactive) | 0.00563 (inactive) | -1.7% (inactive) | -13.1% (inactive)
CC1CC(=O)C2=C(C1)OC(N)=C(C#N)C2c1coc2ccccc2c1=O (stereo not drawn) | 282 | -10.1% (inactive) | 8.2% (inactive) | 79.3 | 24.1% (inactive) | 82.2 | -0.514 (inactive) | -4.1e-05 (inactive) | 0.00433 (inactive) | 19.2% (inactive) | 23.4% (inactive)
CC1CN(S(=O)(=O)c2cccc(C(=O)OCc3cc(=O)oc4cc(O)ccc34)c2)CC(C)O1 (stereo not drawn) | 380 | -2.9% (inactive) | 3% (inactive) | 100 | -28.2% (inactive) | 83 | -0.288 (inactive) | -7.6e-05 (inactive) | 0.00505 (inactive) | 23.9% (inactive) | 23.3% (inactive)
CCC(=O)n1nc(-c2ccco2)nc1N | 594 | -0.5% (inactive) | -13.1% (inactive) | 104 | -153% (inactive) | 114 | -0.486 (inactive) | -4.1e-05 (inactive) | 0.00538 (inactive) | 14.3% (inactive) | 15.1% (inactive)
CC(NC(=O)c1ccco1)C(c1cccs1)N1CCN(c2ccc(F)cc2)CC1 (stereo not drawn) | 519 | -0.2% (inactive) | -0.1% (inactive) | 82 | -22.2% (inactive) | 114 | -0.489 (inactive) | 0.000157 (inactive) | 0.00654 (inactive) | 11.9% (inactive) | 12.2% (inactive)
O=C(CN1C(=O)CC(c2ccccc2)=Nc2ccccc21)NCc1ccco1 | 255 | -21.4% (inactive) | 6.1% (inactive) | 74 | 27.6% (inactive) | 77.1 | -0.546 (inactive) | -4.6e-05 (inactive) | 0.00578 (inactive) | 17.2% (inactive) | 18.1% (inactive)
O=C1CC(c2ccco2)=Nc2ccccc2N1 | 195 | -13.4% (inactive) | 7.9% (inactive) | 78.3 | 9.4% (inactive) | 84.6 | -0.573 (inactive) | 1.4e-05 (inactive) | 0.00527 (inactive) | -1.5% (inactive) | -5.46% (inactive)
CCN1CCN(c2c(Cl)cccc2NC(=O)c2ccc3c(c2)OCCO3)CC1 | 505 | 2.1% (inactive) | -4.5% (inactive) | 111 | -82.8% (inactive) | 216 | -0.264 (inactive) | -8.8e-06 (inactive) | 0.0079 (inactive) | 10.2% (inactive) | 18.4% (inactive)
Cc1cc(-c2ccccc2)c2nncn2n1 | 304 | 0.9% (inactive) | -3% (inactive) | 108 | 1.4% (inactive) | 107 | -0.492 (inactive) | -1.4e-05 (inactive) | 0.00457 (inactive) | 18.1% (inactive) | 15.3% (inactive)
COCCn1nnnc1C(c1cc2cc(C)cc(C)c2[nH]c1=O)N1CCN(c2ccccc2F)CC1 (stereo not drawn) | 660 | 10.1% (inactive) | -11% (inactive) | 80.7 | 13.5% (inactive) | 130 | -0.413 (inactive) | 0.000111 (inactive) | 0.00818 (inactive) | 16.8% (inactive) | 29.8% (inactive)
Cc1ccc(C2CC(c3cccc(Br)c3)Nc3nnnn32)cc1 (stereo not drawn) | 460 | -10% (inactive) | -4.9% (inactive) | 90.9 | -1.3% (inactive) | 79.9 | -0.579 (inactive) | 1.4e-05 (inactive) | 0.00604 (inactive) | 25.2% (inactive) | 26% (inactive)
COC(=O)Cn1cc(C(=O)c2cccs2)c2ccccc21 | 220 | -21.4% (inactive) | 8.5% (inactive) | 82.9 | 4.3% (inactive) | 70.5 | -0.554 (inactive) | -3.7e-05 (inactive) | 0.00685 (inactive) | 14.1% (inactive) | 20.4% (inactive)
CCOc1cc(C)c(Cl)cc1S(=O)(=O)N(C)C | 682 | -14.7% (inactive) | -26.4% (inactive) | 113 | -5.4% (inactive) | 99.4 | -0.565 (inactive) | -5.1e-05 (inactive) | 0.00578 (inactive) | 20.4% (inactive) | 22.4% (inactive)
O=C(O)CCCNS(=O)(=O)c1ccc(NCc2ccccc2)c(C(=O)O)c1 | 687 | 6.7% (inactive) | 2.8% (inactive) | 87.1 | 7% (inactive) | 91.1 | -0.343 (inactive) | -5e-05 (inactive) | 0.00502 (inactive) | 10.5% (inactive) | 10.3% (inactive)
O=C(NCCCN1CCOCC1)C1CC(=O)N(CCc2ccccc2)C1 (stereo not drawn) | 295 | -1% (inactive) | 0.4% (inactive) | 104 | -88% (inactive) | 117 | -0.545 (inactive) | 1.7e-05 (inactive) | 0.00479 (inactive) | 15.2% (inactive) | 22.3% (inactive)
Cc1ccc(CNC(=O)CSc2n[nH]c(N)n2)cc1 | 498 | -7.2% (inactive) | 20% (inactive) | 44.8 | -21.8% (inactive) | 136 | -0.579 (inactive) | -6.4e-05 (inactive) | 0.00347 (inactive) | 15.9% (inactive) | 20.6% (inactive)
